Assay results from different studies.
Compare with care: the assays were run in different laboratories.
Target: MAP/microtubule affinity-regulating kinase 4 (MARK4, Homo sapiens, UniProt Q96L34)
One construct used (Q96L34 1-752): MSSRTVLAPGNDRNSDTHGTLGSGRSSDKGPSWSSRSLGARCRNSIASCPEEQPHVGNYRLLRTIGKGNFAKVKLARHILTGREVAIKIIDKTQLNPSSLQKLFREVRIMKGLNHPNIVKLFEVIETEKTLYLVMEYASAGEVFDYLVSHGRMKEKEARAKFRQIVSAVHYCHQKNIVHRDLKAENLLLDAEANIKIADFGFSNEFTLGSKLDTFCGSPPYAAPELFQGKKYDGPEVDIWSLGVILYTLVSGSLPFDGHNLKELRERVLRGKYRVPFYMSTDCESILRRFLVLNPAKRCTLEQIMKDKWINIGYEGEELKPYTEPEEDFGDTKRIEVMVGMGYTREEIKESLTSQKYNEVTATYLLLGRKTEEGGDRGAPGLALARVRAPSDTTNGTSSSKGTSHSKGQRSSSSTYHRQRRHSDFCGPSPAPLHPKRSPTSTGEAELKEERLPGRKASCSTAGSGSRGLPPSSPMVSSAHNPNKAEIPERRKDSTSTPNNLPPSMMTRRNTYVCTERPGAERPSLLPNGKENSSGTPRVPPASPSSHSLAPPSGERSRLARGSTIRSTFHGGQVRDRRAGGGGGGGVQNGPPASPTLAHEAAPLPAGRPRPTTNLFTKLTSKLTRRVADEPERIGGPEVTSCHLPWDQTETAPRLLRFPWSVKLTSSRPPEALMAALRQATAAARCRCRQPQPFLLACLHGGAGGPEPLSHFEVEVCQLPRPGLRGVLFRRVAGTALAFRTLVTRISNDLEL

| SMILES | assay | conditions | endpoint | value |
| --- | --- | --- | --- | --- |
| CCS(=O)(=O)c1cc2cc(C[C@@](O)(CC(C)(C)c3ccc(F)cc3C(N)=O)C(F)(F)F)[nH]c2cn1 | cell-free assay, competition with immobilised ligand | 1 µM | remaining binding | 100% |
| Cc1nn(CC(F)(F)F)cc1Nc1nccc(NCCc2cnc[nH]2)n1 | enzyme activity, inhibitor, radiometric | 1 µM | remaining activity | 99% |
| CCCCN(CCCC)C(=O)CN1C[C@@H](c2cc(OC)c3c(c2)OCO3)[C@H](C(=O)O)[C@H]1CC(C)(C)CCC | cell-free assay, competition with immobilised ligand | 1 µM | remaining binding | 93% |
| O=C(Nc1cnn(-c2csc(C(=O)NC3COC3)c2)c1)Nc1ccccc1Cl | enzyme activity, inhibitor | 5 µM | remaining activity | 108% |
| COc1cc2ncnc(Nc3ccc(F)c(Cl)c3)c2cc1OCCCN1CCOCC1 | cell-free assay | 0.5 µM | remaining signal | 94.2% |
| Cc1nn(CC(F)(F)F)cc1Nc1ncc(C2CC2)c(NCCCNC(=O)C2CCC2)n1 | enzyme activity, inhibitor, radiometric | 1 µM | remaining activity | 100% |
| CC/C(=N\NC(=O)NCc1cccc(O)c1)c1ccc(O)c(C)c1O | enzyme activity, inhibitor | 0.1 µM | inhibition | -2.4% |
| CN1CC(Oc2cnc(C#N)cc2-c2ccn3nc(NC(=O)C4CC4)cc3c2)C1 | enzyme activity, inhibitor | 1 µM | inhibition | 8% |
| COc1cc(Nc2cnc(C#N)c(O[C@H](C)CN(C)C)n2)ncc1-c1cnn(C)c1 | enzyme activity, inhibitor, radiometric | 10 µM | remaining activity | 83% |
| NS(=O)(=O)c1ccc(CNc2nc(Nc3cccc(NC(=O)N4CCCC4)c3)ncc2Br)cc1 | enzyme activity, inhibitor, radiometric | 1 µM | remaining activity | 42% |
| O=C1NC(=O)c2cc(Nc3ccc(F)cc3)c(Nc3ccc(F)cc3)cc21 | cell-free assay | 0.5 µM | remaining signal | 98.2% |
| C[C@@H](c1cccc(C#N)c1)n1cc(Cl)cc(C(N)=O)c1=N | cell-free assay, competition with immobilised ligand | 1 µM | remaining binding | 100% |
| COc1cc(Nc2c(C#N)cnc3cc(OCCCN4CCN(C)CC4)c(OC)cc23)c(Cl)cc1Cl | cell-free assay | 0.5 µM | remaining signal | 60.6% |
| C[C@H]1CCN(c2nccc(-c3cnn4ncccc34)n2)C1 | binding | 1 µM | remaining binding | 100% |
| CC(=O)N1CCC(c2ccc(C(=O)NC(=N)N)cc2C(F)(F)F)CC1 | cell-free assay, competition with immobilised ligand | 1 µM | remaining binding | 100% |
| Cc1nn(CC(F)(F)F)cc1Nc1ncc(Br)c(NCCCNC(=O)C2CCC2)n1 | enzyme activity, inhibitor, radiometric | 1 µM | remaining activity | 27% |
| COc1cc2ncnc(Nc3ccc(Oc4ccccc4)cc3C)c2cc1OC | enzyme activity, inhibitor | 1 µM | inhibition | 6% |
| FC(F)(F)Oc1cccc(-c2cnc3ccc(-c4ccncc4)nn23)c1 | enzyme activity, inhibitor, radiometric | 5 µM | activity vs control | 93% |
| O=C(Nc1cccnn1)N1CCC(=Cc2cccc(Oc3ccc(C(F)(F)F)cn3)c2)CC1 | cell-free assay, competition with immobilised ligand | 1 µM | remaining binding | 76% |
| NS(=O)(=O)c1ccc(CNc2nc(Nc3cccc(CN4CCOCC4)c3)ncc2C2CC2)cc1 | enzyme activity, inhibitor, radiometric | 1 µM | remaining activity | 98% |
| CS(=O)(=O)NCC[C@H](NC(=O)c1cncc2c1cnn2-c1ccc(F)cc1)c1ccnc(S(C)(=O)=O)c1 | cell-free assay, competition with immobilised ligand | 1 µM | remaining binding | 78% |
| O=C(NCCCNc1nc(Nc2cccc(CN3CCOCC3)c2)ncc1C1CC1)C1CCC1 | enzyme activity, inhibitor, radiometric | 1 µM | remaining activity | 5% |
| Nc1ncnc2occ(-c3ccc(NC(=O)Nc4cc(C(F)(F)F)ccc4F)cc3)c12 | cell-free assay, inhibitor | 20 µM | remaining signal | 51% |
| CCOCCn1cc(C(=O)Nc2ccc(-n3nc(-c4cccnc4)cc3C(F)(F)F)cn2)ccc1=O | cell-free assay, competition with immobilised ligand | 1 µM | remaining binding | 100% |
| NS(=O)(=O)c1ccc(CNc2nc(Nc3cccc(CN4CCOCC4)c3)ncc2Br)cc1 | enzyme activity, inhibitor, radiometric | 1 µM | remaining activity | 61% |
